This passage reports IC50 and Activity results from ChEMBL document CHEMBL1153959, “QSAR analysis of pyrazolidine-3,5-diones derivatives as Dyrk1A inhibitors” (Bioorg Med Chem Lett, 2009).

As a reminder, the IC50 is the concentration needed to halve the response being measured.

Experiment [1] concerns the target Dual specificity tyrosine-phosphorylation-regulated kinase 1A (Mus musculus) (UniProt Q61214). The experiment can be described thus: Inhibition of Dyrk1 autophosphorylation.
The target of experiment [2] is Cyclin-dependent kinase 5/CDK5 activator 1 (Homo sapiens) (UniProt Q00535+Q15078). The experiment can be described thus: Inhibition of human CDK5/p35 at 10 uM. Format: protein-complex assay. On the set-up: scale not given: the % may be the effect or the level left. The gist of the method:
(§1)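 Each human kinase was assayed with ATP at that kinase's own Km value. Activity was expressed as a percentage of control incubations run without inhibitor. Values are means of duplicate determinations with SD.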

Experiment [3] concerns the target Dual specificity protein kinase CLK3 (Homo sapiens) (UniProt P49761). The experiment can be described thus: Inhibition of human CLK3 at 10 uM. On the set-up: scale not given: the % may be the effect or the level left. The gist of the method: as §1
In experiment [4] the target is T1, Dual specificity tyrosine-phosphorylation-regulated kinase 2 (Homo sapiens) (UniProt Q92630).
T1 sequence (whole entry): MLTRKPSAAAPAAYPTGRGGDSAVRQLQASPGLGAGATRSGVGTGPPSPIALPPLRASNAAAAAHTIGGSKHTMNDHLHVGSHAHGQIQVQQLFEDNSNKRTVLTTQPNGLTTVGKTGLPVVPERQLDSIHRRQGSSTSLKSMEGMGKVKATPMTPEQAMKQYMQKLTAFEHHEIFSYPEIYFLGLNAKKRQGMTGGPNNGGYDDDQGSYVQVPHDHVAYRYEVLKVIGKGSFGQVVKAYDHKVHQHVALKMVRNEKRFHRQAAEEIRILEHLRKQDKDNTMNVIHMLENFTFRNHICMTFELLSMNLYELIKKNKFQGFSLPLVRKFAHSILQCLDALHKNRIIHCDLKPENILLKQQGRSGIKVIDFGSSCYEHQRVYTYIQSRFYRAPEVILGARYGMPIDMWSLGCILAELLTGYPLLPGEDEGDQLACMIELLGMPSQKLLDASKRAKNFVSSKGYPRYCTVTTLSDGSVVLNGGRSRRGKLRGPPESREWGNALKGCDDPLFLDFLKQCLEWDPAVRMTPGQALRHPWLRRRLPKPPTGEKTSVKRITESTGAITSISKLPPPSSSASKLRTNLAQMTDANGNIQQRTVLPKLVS
The experiment can be described thus: Inhibition of human DYRK2 at 10 uM. On the set-up: scale not given: the % may be the effect or the level left. The procedure, abridged:
as §1

Experiment [5] deals with Glycogen synthase kinase-3 beta (Homo sapiens) (UniProt P49841). The experiment can be described thus: Inhibition of human GSK3-beta at 10 uM. On the set-up: scale not given: the % may be the effect or the level left. The gist of the method: as §1
Experiment [6] concerns the target Mitogen-activated protein kinase 10 (Homo sapiens) (UniProt P53779). The experiment can be described thus: Inhibition of human JNK3 at 10 uM. Further details: scale not given: the % may be the effect or the level left. The gist of the method:
as §1

Experiment [7] addresses MAP kinase-activated protein kinase 2 (Homo sapiens) (UniProt P49137). Nature of the experiment: Inhibition of human MAPK2 at 10 uM. Further details: scale not given: the % may be the effect or the level left. The procedure, abridged:
as §1

The species named for experiment [8] is Homo sapiens. Nature of the experiment: Inhibition of human PKA at 10 uM. Further details: scale not given: the % may be the effect or the level left. The gist of the method: as §1
For experiment [9], the target named is Protein kinase C alpha type (Homo sapiens) (UniProt P17252). Nature of the experiment: Inhibition of human PKCalpha at 10 uM. On the set-up: scale not given: the % may be the effect or the level left. The procedure, abridged:
as §1

Each structure is given as a SMILES string.

Chain of Cyclin-dependent kinase 5/CDK5 activator 1 (Homo sapiens) (Q00535 whole entry): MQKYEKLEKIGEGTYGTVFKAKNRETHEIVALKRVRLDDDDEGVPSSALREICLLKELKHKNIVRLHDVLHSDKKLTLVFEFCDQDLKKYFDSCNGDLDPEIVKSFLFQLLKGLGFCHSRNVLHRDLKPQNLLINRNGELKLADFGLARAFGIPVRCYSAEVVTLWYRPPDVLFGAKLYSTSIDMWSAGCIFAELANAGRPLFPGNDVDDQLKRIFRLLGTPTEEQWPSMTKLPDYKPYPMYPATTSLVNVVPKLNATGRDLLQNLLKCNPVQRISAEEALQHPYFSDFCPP
Chain of Cyclin-dependent kinase 5/CDK5 activator 1 (Homo sapiens) (Q15078 99-307 partner limits assumed): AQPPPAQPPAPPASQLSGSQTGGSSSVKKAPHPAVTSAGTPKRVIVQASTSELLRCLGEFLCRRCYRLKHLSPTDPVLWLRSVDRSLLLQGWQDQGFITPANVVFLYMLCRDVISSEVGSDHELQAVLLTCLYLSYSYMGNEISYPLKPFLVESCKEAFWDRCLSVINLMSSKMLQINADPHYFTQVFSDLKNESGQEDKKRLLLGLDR
Chain of Mitogen-activated protein kinase 10 (Homo sapiens) (P53779 whole entry): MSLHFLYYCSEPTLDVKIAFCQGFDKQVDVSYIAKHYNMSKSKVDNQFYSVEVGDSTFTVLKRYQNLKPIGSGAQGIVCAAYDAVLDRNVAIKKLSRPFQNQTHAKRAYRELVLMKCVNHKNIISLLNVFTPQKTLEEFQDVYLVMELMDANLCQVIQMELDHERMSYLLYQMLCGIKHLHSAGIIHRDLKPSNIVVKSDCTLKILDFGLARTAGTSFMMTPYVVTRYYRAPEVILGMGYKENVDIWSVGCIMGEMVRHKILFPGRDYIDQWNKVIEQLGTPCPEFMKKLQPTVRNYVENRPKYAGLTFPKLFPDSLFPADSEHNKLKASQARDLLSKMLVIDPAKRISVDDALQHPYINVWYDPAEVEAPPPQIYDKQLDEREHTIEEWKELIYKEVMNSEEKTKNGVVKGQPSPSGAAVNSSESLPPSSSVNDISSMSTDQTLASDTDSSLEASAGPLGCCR
Chain of Dual specificity protein kinase CLK3 (Homo sapiens) (P49761 whole entry, looked up): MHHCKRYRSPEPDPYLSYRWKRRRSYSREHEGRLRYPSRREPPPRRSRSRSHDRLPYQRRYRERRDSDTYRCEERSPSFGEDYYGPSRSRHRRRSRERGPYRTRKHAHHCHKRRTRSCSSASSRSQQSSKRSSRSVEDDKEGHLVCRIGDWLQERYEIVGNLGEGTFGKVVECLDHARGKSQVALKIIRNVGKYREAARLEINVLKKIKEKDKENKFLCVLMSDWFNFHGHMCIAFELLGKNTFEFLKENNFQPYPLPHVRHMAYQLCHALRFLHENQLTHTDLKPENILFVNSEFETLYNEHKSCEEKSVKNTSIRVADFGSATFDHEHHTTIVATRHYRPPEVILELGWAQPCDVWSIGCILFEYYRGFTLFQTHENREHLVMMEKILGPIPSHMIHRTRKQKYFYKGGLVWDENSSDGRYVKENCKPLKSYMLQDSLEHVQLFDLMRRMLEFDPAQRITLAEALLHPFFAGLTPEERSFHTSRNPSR
Chain of Glycogen synthase kinase-3 beta (Homo sapiens) (P49841 whole entry, looked up): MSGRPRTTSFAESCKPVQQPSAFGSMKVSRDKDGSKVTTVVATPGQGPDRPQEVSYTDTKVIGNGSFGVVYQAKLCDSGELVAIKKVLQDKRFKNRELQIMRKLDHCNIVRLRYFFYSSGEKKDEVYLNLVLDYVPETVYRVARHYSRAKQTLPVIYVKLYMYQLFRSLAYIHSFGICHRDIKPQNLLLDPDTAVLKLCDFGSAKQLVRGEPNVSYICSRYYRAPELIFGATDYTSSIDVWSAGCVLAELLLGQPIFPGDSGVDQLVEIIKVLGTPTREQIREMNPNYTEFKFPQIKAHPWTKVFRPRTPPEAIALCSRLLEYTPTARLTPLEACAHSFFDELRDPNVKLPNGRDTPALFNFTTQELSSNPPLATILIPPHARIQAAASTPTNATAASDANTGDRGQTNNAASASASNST
Chain of MAP kinase-activated protein kinase 2 (Homo sapiens) (P49137 whole entry, looked up): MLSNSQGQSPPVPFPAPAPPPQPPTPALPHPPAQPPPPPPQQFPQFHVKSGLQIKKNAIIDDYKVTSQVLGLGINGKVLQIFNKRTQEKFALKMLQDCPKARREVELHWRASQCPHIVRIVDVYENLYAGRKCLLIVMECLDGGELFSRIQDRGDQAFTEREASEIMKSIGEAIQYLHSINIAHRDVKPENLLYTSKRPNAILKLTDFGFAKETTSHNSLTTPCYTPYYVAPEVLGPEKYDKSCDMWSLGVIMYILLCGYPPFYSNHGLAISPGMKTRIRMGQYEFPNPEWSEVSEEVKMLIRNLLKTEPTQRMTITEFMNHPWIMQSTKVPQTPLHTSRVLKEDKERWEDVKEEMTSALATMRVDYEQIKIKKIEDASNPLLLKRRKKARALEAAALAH

Consider `COc1ccc(N2NC(=O)/C(=C\c3ccccc3F)C2=O)cc1`, for which, in experiment [1], the IC50 is greater than 50 µM.

Compound `COc1ccc(/C=C2\C(=O)NN(c3ccc(C#N)cc3)C2=O)cc1O` registered an IC50 in experiment [1] greater than 50 µM.

In [1], `O=C1NN(c2ccc(Cl)c(Cl)c2)C(=O)/C1=C/c1ccccc1F` yielded an IC50 greater than 50 µM.

In experiment [1], `COc1ccccc1/C=C1\C(=O)NN(c2ccc(C#N)cc2)C1=O` displayed an IC50 of 40 µM.

Regarding `COc1ccc(N2NC(=O)/C(=C\c3cc(OC)c(O)c(OC)c3)C2=O)cc1`, the IC50 in [1] is greater than 50 µM.

For `COc1cc(/C=C2\C(=O)NN(c3ccc(Cl)c(Cl)c3)C2=O)ccc1O`, the IC50 in experiment [1] amounted to 2.5 µM.

For `COc1cc(/C=C2\C(=O)NN(c3ccc(C#N)cc3)C2=O)ccc1O`, the Activity in [2] was determined as 104%; in [3] it was 93%; in [4], 78%; in [5], 76%; in experiment [6], 93%; in experiment [7] it was 110%. The Activity in experiment [8] stood at 69%; in experiment [9], 77%. This compound had a half-maximal inhibitory concentration (IC50) in experiment [1] of 0.6 µM.

`COc1ccc(N2NC(=O)/C(=C\c3cccc(Cl)c3Cl)C2=O)cc1` gave an IC50 in experiment [1] greater than 50 µM.

Regarding `O=C1NN(c2ccc(Cl)c(Cl)c2)C(=O)/C1=C/c1ccc(Cl)cc1`, the IC50 in [1] was found to be 20 µM.

For `COc1ccc(/C=C2\C(=O)NN(c3ccc(Cl)c(Cl)c3)C2=O)cc1O`, in [1], the 50% inhibitory concentration (IC50) is greater than 50 µM.

With `O=C1NN(c2ccc(Cl)c(Cl)c2)C(=O)/C1=C/c1ccc(F)c(F)c1`, in experiment [1], it took 5 µM to reach half-maximal inhibition (IC50).

Compound `COc1ccc(N2NC(=O)/C(=C\c3cc(OC)cc(OC)c3)C2=O)cc1` registered an IC50 in experiment [1] greater than 50 µM.

In experiment [1], `O=C1NN(c2ccc(Cl)c(Cl)c2)C(=O)/C1=C/c1c(Cl)cccc1Cl` gave an IC50 greater than 50 µM.

Take `COc1ccccc1/C=C1\C(=O)NN(c2ccc(F)cc2)C1=O`: the IC50 in [1] was greater than 50 µM.

Turning to `COc1cc(/C=C2\C(=O)NN(c3ccc(Cl)c(Cl)c3)C2=O)cc(OC)c1O`, the IC50 in experiment [1] was greater than 50 µM.

`COc1ccc(N2NC(=O)/C(=C\c3ccc(OC)c(O)c3)C2=O)cc1` had a half-maximal inhibitory concentration (IC50) in [1] greater than 50 µM.

`O=C1NN(c2ccc(Cl)c(Cl)c2)C(=O)/C1=C/c1ccc(O)cc1`: the IC50 in [1] was determined as 2.5 µM.

Consider `COc1ccc(/C=C2\C(=O)NN(c3ccc(Cl)c(Cl)c3)C2=O)cc1OC`, for which the IC50 in experiment [1] is greater than 50 µM.

Take `O=C1NN(c2ccc(Cl)c(Cl)c2)C(=O)/C1=C/c1ccc(O)c([N+](=O)[O-])c1`: the Activity worked out at 91% in [2]; 75% in experiment [3]; 17% in experiment [4]; 102% in experiment [5]; 94% in experiment [6]; 105% in experiment [7]. In addition, the Activity was 72% in [8] and 82% in experiment [9]. This compound returned a 50% inhibitory concentration (IC50) in [1] of 0.6 µM.

Take `COc1ccc(N2NC(=O)/C(=C\c3ccccc3OC)C2=O)cc1`: in experiment [1], the concentration for half-maximal inhibition (IC50) is greater than 50 µM.

Turning to `COc1cc(/C=C2\C(=O)NN(c3ccc(Cl)c(Cl)c3)C2=O)cc(OC)c1`, in [1], the concentration for half-maximal inhibition (IC50) came out at 20 µM.

Regarding `COc1ccc(/C=C2\C(=O)NN(c3ccc(Cl)c(Cl)c3)C2=O)cc1`, the half-maximal inhibitory concentration (IC50) in experiment [1] was greater than 50 µM.

Turning to `COc1ccc(N2NC(=O)/C(=C\c3cc(O)cc(O)c3)C2=O)cc1`, in [1], the IC50 was greater than 50 µM.

Turning to `COc1ccc(N2NC(=O)/C(=C\c3ccc(O)c(OC)c3)C2=O)cc1`, the IC50 in experiment [1] was found to be 1.2 µM.

Compound `O=C1NN(c2ccc(Cl)c(Cl)c2)C(=O)/C1=C/c1cc(O)cc(O)c1` displayed a concentration for half-maximal inhibition (IC50) in [1] greater than 50 µM.

For the compound `O=C1NN(c2ccc(Cl)c(Cl)c2)C(=O)/C1=C/c1ccccc1Cl`, the midpoint of inhibition in [1], the IC50, lay at 20 µM.

As to `O=C1NN(c2ccc(Cl)c(Cl)c2)C(=O)/C1=C/c1cccc(Cl)c1Cl`, the midpoint of inhibition in experiment [1], the IC50, lay at 15 µM.

Consider `COc1ccc(/C=C2\C(=O)NN(c3ccc(Cl)c(Cl)c3)C2=O)c(OC)c1`, for which the concentration for half-maximal inhibition (IC50) in experiment [1] was greater than 50 µM.

Consider `COc1ccccc1/C=C1\C(=O)NN(c2ccc(Cl)c(Cl)c2)C1=O`, for which the IC50 in experiment [1] was greater than 50 µM.

`O=C1NN(c2ccc(Cl)c(Cl)c2)C(=O)/C1=C/c1ccccc1[N+](=O)[O-]` registered an IC50 in experiment [1] greater than 50 µM.

As for `O=C1NN(c2ccc(Cl)c(Cl)c2)C(=O)/C1=C/c1ccccc1`, the IC50 in experiment [1] was greater than 50 µM.

As for `COc1ccc(N2NC(=O)/C(=C\c3cccc(OC)c3)C2=O)cc1`, the IC50 in [1] is greater than 50 µM.

`COc1cccc(/C=C2\C(=O)NN(c3ccc(Cl)c(Cl)c3)C2=O)c1`: the concentration for half-maximal inhibition (IC50) in experiment [1] was greater than 50 µM.
